This note sets out measurements from the array DNA melting data of Ke et al. (doi:10.1101/2024.01.08.574731).

The nature of data set [1]: melting temperature; fluorescence melt of hairpins on a sequencing array, two-state fit, raised by 9.35 °C to match UV melts. Particulars: sodium 0.088 M. The method, boiled down:
(§1)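 Folding enthalpy and melting temperature come from bootstrapped two-state fits to Cy3 fluorescence of library hairpins carrying annealed Cy3 and quencher oligos on a sequenced MiSeq flow cell. Imaging was done in 50 mM Na-HEPES pH 8.0, 25 mM NaCl, stepping by 2.5 °C up to 60 °C, and signals were normalised to pre-quench Cy3 and to control constructs. Results of four replicates were combined by inverse variance, and fitted temperatures were raised by 9.35 °C to match UV melts.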

Data set [2] can be described thus: folding enthalpy; higher = less favourable; fluorescence melt of hairpins on a sequencing array, two-state fit. Particulars: sodium 0.088 M. The method, boiled down: as §1

For the sequence GCATAGCGAAAGCTTCGC ((..(((....)))..)), the Tm in data set [1] is 34.6 °C. Besides, in data set [2], the folding enthalpy is -10.1 kcal/mol.

For the sequence GCATAGGGAAACCTACGC ((.((((....)))).)), the Tm in data set [1] came to 35.9 °C. For the same sequence, the folding enthalpy in data set [2] was -27.9 kcal/mol.

Consider GCATATCCGAAAGGATGC (((..(((....)))))), for which the Tm in data set [1] worked out at 43.5 °C. In data set [2], the folding enthalpy is -15.2 kcal/mol.

Take GCATATCGAAAGATCTGC (((.(((....))).))): in data set [1], the Tm amounted to 43.9 °C. The folding enthalpy in data set [2] was -31.2 kcal/mol.

Regarding GCATCAGGAAACTGGTGC (((.(((....))).))), the Tm in data set [1] was 53.4 °C. Besides, the folding enthalpy in data set [2] was -40.9 kcal/mol.

For the sequence GCATCCCGAAAGGGCTGC (((.(((....))).))), the Tm in data set [1] amounted to 56.2 °C. Moreover, in data set [2], the folding enthalpy was -36.2 kcal/mol.

For GCATCCGAAAGGAAGTGC ((((((....)))..))), in data set [1], the Tm was found to be 41.3 °C. The folding enthalpy in data set [2] was -24.3 kcal/mol.

Regarding GCATCCGAAAGGACCTGC ((((((....)))..))), the Tm in data set [1] came to 30 °C. The folding enthalpy in data set [2] was -12.9 kcal/mol.

On to GCATCCGAAAGGACTGC ((((((....))).))), for which the Tm in data set [1] was 47.8 °C. Besides, the folding enthalpy in data set [2] was -15 kcal/mol.

Regarding GCATCCGAAAGGAGGTGC ((((((....)))..))), the Tm in data set [1] worked out at 48.1 °C. Further, the folding enthalpy in data set [2] was -24.9 kcal/mol.

Take GCATCCGAAAGGATATGC ((((((....)))..))): in data set [1], the Tm is 47.6 °C. In addition, in data set [2], the folding enthalpy was -15.7 kcal/mol.

Take GCATCCGCGAAAGCGTGC (((..(((....)))))): in data set [1], the Tm stood at 40.3 °C. Besides, the folding enthalpy in data set [2] is -10.9 kcal/mol.

Consider GCATCCGGAAACGGACGC ((.((((....)))).)), for which the Tm in data set [1] worked out at 51.3 °C. The folding enthalpy in data set [2] was -31.2 kcal/mol.

Turning to GCATCGCGAAAGCCAGGC ((.(.((....)).).)), the Tm in data set [1] amounted to 37.2 °C. Further, the folding enthalpy in data set [2] is -10.4 kcal/mol.

For the sequence GCATCGCGAAAGCGCCGC ((..(((....)))..)), the Tm in data set [1] was found to be 38 °C. In data set [2], the folding enthalpy is -10.5 kcal/mol.

Take GCATCGCGAAAGCGGAGC ((..(((....)))..)): the Tm in data set [1] was 54.2 °C. In addition, the folding enthalpy in data set [2] is -16.5 kcal/mol.

Take GCATCGCGAAAGCGGGGC ((..(((....)))..)): the Tm in data set [1] was determined as 63.1 °C. For the same sequence, the folding enthalpy in data set [2] was -22.2 kcal/mol.

On to GCATCGCGAAAGCTTTGC (((..((....))..))), for which the Tm in data set [1] was 41.2 °C. In addition, in data set [2], the folding enthalpy was -18.6 kcal/mol.

Regarding GCATCTACGAAAGTATGC (((..(((....)))))), in data set [1], the Tm amounted to 34.6 °C. Moreover, the folding enthalpy in data set [2] was -20.7 kcal/mol.

On to GCATCTGAAAAGATGC ((((((....)))))), for which the Tm in data set [1] stood at 64.7 °C. The folding enthalpy in data set [2] is -32.6 kcal/mol.

On to GCATGAACGAAAGTTTGC (((..(((....)))))), for which, in data set [1], the Tm stood at 33.9 °C. Besides, in data set [2], the folding enthalpy was -20.5 kcal/mol.

In the case of GCATGAGAAATCATGC ((((((....)))))), the Tm in data set [1] turned out to be 56.4 °C. Further, in data set [2], the folding enthalpy was -38.7 kcal/mol.

Take GCATGAGGAAACTTATGC ((((.((....)).)))): the Tm in data set [1] amounted to 44.2 °C. Besides, the folding enthalpy in data set [2] is -34.7 kcal/mol.

For the sequence GCATGAGGAAACTTGTGC (((..((....))..))), in data set [1], the Tm worked out at 35.9 °C. Moreover, in data set [2], the folding enthalpy was -26.6 kcal/mol.

With GCATGCACGAAAGTGTGC (((..(((....)))))), the Tm in data set [1] was 42.5 °C. Besides, the folding enthalpy in data set [2] is -13.3 kcal/mol.

Regarding GCATGCGGAAACGCACAC (..((((....))))..), the Tm in data set [1] worked out at 27.7 °C. Further, the folding enthalpy in data set [2] is -9.47 kcal/mol.

Turning to GCATGGCGAAAGCAAGGC ((.(.((....)).).)), the Tm in data set [1] was 49.5 °C. Besides, the folding enthalpy in data set [2] was -17.2 kcal/mol.

On to GCATGGCGAAAGCAATGC ((((.((....)).)))), for which the Tm in data set [1] amounted to 64.8 °C. The folding enthalpy in data set [2] is -30.6 kcal/mol.

For the sequence GCATGGCGAAAGCAGTGC (((..((....))..))), in data set [1], the Tm amounted to 56.5 °C. In addition, in data set [2], the folding enthalpy was -19.7 kcal/mol.

Regarding GCATGGCGAAAGCCAAGC ((.((((....)))).)), in data set [1], the Tm came to 61.6 °C. Besides, the folding enthalpy in data set [2] is -17.6 kcal/mol.

As for GCATGGCGAAAGCTCTGC (((..((....))..))), in data set [1], the Tm was determined as 43.2 °C. The folding enthalpy in data set [2] was -18 kcal/mol.

Take GCATGGGAAACCATGC ((((((....)))))): in data set [1], the Tm came out at 65.6 °C. Further, in data set [2], the folding enthalpy is -34.4 kcal/mol.

For GCATGGGCGAAAGCCTGC (((..(((....)))))), in data set [1], the Tm stood at 48.7 °C. In addition, the folding enthalpy in data set [2] is -16.3 kcal/mol.

In the case of GCATGGGGAAACCCACAC (..((((....))))..), the Tm in data set [1] amounted to 29 °C. The folding enthalpy in data set [2] was -14.2 kcal/mol.

For the sequence GCATGGGGAAACTCGTGC (((.(.(....).).))), the Tm in data set [1] is 41 °C. Also, the folding enthalpy in data set [2] is -26.2 kcal/mol.

For the sequence GCATGTACGAAAGTATGC (((..(((....)))))), in data set [1], the Tm was determined as 43.8 °C. The folding enthalpy in data set [2] was -29.3 kcal/mol.
